# Compound activity (PubChem)
# Most compounds without a hit are left out; they make up all but 3.5% or so of the library.
# RGS4 pot = RGS4 potentiation or activation; HEK293 M3R/inducible RGS4, carbachol calcium flux Fluo4; stronger effect = lower value; B-score at 10 µM; 310,000 compounds, 0.92% hits;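 active = B-score of the integrated calcium signal more than 4 SD below the library mean, with starting fluorescence not abnormally high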;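 also: negative B-score means reduced calcium response which marks RGS4 activation or potentiation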
#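 Material: M3R-expressing HEK293 line, RGS4 induced by doxycycline | Schedule: Overnight RGS4 induction, 30 min dye load 37 °C, 20 min compound RT | Measured by: Fluo4 fluorescence kinetic imaging of calcium | Read-out: Integrated calcium ratio converted to B score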
# RGS4 block = inhibitors of human RGS4; P49798; HEK293 M3R/RGS4 inducible, Fluo-4 calcium flux; stronger effect = higher value; triggered by carbachol at its EC20; B-score at 10 µM; 310,000 compounds, 0.45% hits;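 active = B-score, a plate-corrected calcium signal, over three deviations above library mean, with baseline fluorescence within five deviations of library mean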;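 also: RGS4 expression induced by doxycycline in cells with stable M3 receptor; B-score is computed from the integrated fluorescence ratio over baseline after carbachol; higher B-score means a larger calcium signal and so more RGS4 inhibition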
# Target sequence (P49798 whole entry, looked up): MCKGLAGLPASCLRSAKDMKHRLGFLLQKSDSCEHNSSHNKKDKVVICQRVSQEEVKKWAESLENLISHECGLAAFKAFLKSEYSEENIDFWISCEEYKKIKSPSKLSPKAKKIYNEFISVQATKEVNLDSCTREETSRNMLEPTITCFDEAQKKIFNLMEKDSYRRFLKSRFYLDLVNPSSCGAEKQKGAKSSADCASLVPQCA
# MrgX1 antagonist = antagonists of human MrgX1 receptor; Q96LB2; MRGX1-HEK293 calcium flux, Fluo-4, BAM8-22 antagonism; stronger effect = lower value; B-score at 10 µM; 310,000 compounds, 1.3% hits; AID 588676;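 active = calcium-response B-score plate-corrected more than 3 library SD below zero, starting fluorescence within 5 deviations, no agonist response on first addition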;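 also: peak minus trough fluorescence over baseline after final BAM8-22 challenge near maximal dose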
# Target sequence (Q96LB2 whole entry, looked up): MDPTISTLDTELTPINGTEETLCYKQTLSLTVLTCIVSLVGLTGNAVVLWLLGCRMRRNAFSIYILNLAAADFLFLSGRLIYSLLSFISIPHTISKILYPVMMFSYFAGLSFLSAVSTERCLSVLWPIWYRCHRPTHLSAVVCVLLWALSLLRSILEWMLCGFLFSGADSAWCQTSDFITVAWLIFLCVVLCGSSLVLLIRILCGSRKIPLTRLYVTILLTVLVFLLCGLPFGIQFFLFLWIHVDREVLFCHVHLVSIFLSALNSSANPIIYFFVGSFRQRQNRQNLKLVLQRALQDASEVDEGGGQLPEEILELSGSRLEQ
# MrgX1 ag = human MrgX1 receptor agonism, primary screen; 310,000 compounds, 0.44% hits; B-score at 10 µM; AID 588627; Q96LB2; MrgX1-HEK293 cells, Fluo-4 calcium fluorescence, agonist mode; stronger effect = higher value;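 active = calcium response B-score plate-corrected fluorescence ratio at least 3 library SD, with starting fluorescence B-score inside 5 SD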
#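 Assay system: stable human MrgX1 HEK293 cell line. Quantity: 15,000 cells per well. Schedule: cells plated overnight, dye loaded 0.5 h 37 °C, 0.5 h room temperature. Detection: Fluo-4 NW calcium-flux fluorescence, kinetic read. Read-out basis: peak-minus-minimum fluorescence over baseline, converted to B scores. Control set: positive and negative control wells on each plate.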
# MrgX1 PAM = allosterically activates human MrgX1 receptor signaling. 310,000 compounds, 0.63% hits. B-score at 10 µM. MrgX1-HEK293, Fluo-4 calcium flux, FDSS; stronger effect = higher value. Q96LB2;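 active = plate-corrected calcium response at least 3 library SD above typical, normal starting fluorescence, not activating the receptor alone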;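 also: compound read alongside a low EC10 to EC30 dose of BAM8-22 agonist; peak minus trough fluorescence over baseline measured at the second addition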
# RGS4 inh valid = RGS4 inhibitor validation; 1,700 compounds, 65% hits; calcium response, % at 10 µM; HEK293 M3R/RGS4, carbachol calcium Fluo-4 fluorescence; carbachol added at its EC20; 0 = buffer wells, 100 = carbachol control; shares compounds with RGS4 block;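 active = duplicate-averaged calcium response above the buffer-only control mean plus 5 SD of those controls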;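 also: integrated fluorescence ratio F max minus min over baseline F0; higher response in RGS4-induced cells means RGS4 inhibition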
# M3R Ca ctr = counter-screen for RGS4 inhibitors: effect in non-induced cells; HEK293 M3R non-induced, carbachol calcium Fluo-4; submaximal (EC20) carbachol stimulus; buffer wells 0%, carbachol control wells 100%; activity (percent), % at 10 µM; shares compounds with RGS4 block; AID 493000; 1,900 compounds, 20% hits; call rule not given here;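 also: RGS4 induction absent so cells express M3R without RGS4; higher means more calcium signal and flags a non-specific hit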
# RGS4 inh ctr2 = second RGS4 inhibitor counter-screen in uninduced cells lacking carbachol; shares compounds with RGS4 block; HEK293 M3R/RGS4 non-induced, Fluo-4 calcium, no carbachol; normalised: buffer wells 0%, carbachol wells 100%; calcium response (agonist-mode artifact), % at 10 µM; 1,900 compounds, 22% hits;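 active = duplicate-averaged calcium rise in uninduced cells above buffer wells' mean plus 5 SD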
# MrgX1 ag confirm = human MrgX1 agonism, re-confirmation screen. shares compounds with MrgX1 ag. MrgX1-HEK293, Fluo-4 calcium fluorescence, FDSS. activation, % at 10 µM. 600 compounds, 78% hits. AID 602412;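 active = calcium signal rise, corrected for plate position, at least 3 library SD high, with starting brightness within 5 such deviations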
# HEK293 Ca flux = MrgX1 antagonist counter-screen hit in parental HEK293 cells; shares compounds with MrgX1 antagonist; Fluo-4 calcium fluorescence, FDSS; fluorescence ratio F(max-min)/F0 at 10 µM; 4,000 compounds, 2% hits; AID 624111;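 active = duplicate-averaged calcium fluorescence ratio at least three times the standard deviation of buffer wells, a nonspecific response in parental cells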
# HEK293 Ca counter = MrgX1 allosteric activator counter-screen hit in parental HEK293 cells; 4,000 compounds, 0.4% hits; fluorescence ratio F(max-min)/F0 at 10 µM; parental HEK293 calcium flux, Fluo-4 fluorescence ratio; stronger effect = higher value; shares compounds with MrgX1 antagonist;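 active = calcium fluorescence ratio, averaged over duplicates, at least 3 SD of the buffer-well ratio, meaning a nonspecific response in receptor-free cells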;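 also: untransfected parental HEK293 lacking MrgX1 used as counterscreen for MrgX1 allosteric activators; fluorescence change taken during the second addition on a kinetic imager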
# HEK293 Ca cntr2 = counter-screen for MrgX1 activators: effect in parental HEK293 cells; 4,000 compounds, 8.7% hits; Fluo-4 calcium fluorescence (FDSS); stronger effect = higher value; shares compounds with MrgX1 antagonist; AID 624115; fluorescence ratio F(max-min)/F0 at 10 µM;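 active = calcium fluorescence ratio at least three times the spread of buffer wells, meaning a non-specific response in parental cells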
# * = called active by the depositor; i = inactive; x = no result shown; ! = repeats disagree.
SMILES,RGS4 pot,RGS4 block,MrgX1 antagonist,MrgX1 ag,MrgX1 PAM,RGS4 inh valid,M3R Ca ctr,RGS4 inh ctr2,others
O=C(Nc1cccc(Br)c1)c1c(O)c2c(n(Cc3ccccc3)c1=O)CCCC2,i,i,i,i,i,x,x,x,
C=C(CO)CC1CC(O)[C@]2(C)OC3CC4OC5C[C@]6(C)O[C@]7(C)CCC8OC9C[C@]%10(C)OC%11C(C)=CC(=O)OC%11CC%10OC9C[C@@H](C)C8OC7CC6O[C@]5(C)C/C=C\C4OC3CC2O1 (stereo not given in full),i,i,i,i,i,x,i,i,
O=C1NC(=O)N(Cc2ccccc2)C(=O)/C1=C/C=C/c1ccco1,i,7*,i,31*,i,11%*,i,22%*,
CN1CCN(Cc2ccc3ccccc3c2)CC1,i,i,i,i,i,x,x,x,
COc1ccc(N2C(=O)NC(=O)/C(=C/c3ccc([N+](=O)[O-])s3)C2=O)cc1,i,6.1*,i,i,i,16%*,i,i,
CC(=O)OCC[N+](C)(C)C,-7.5*!,i,i,134*,i,x,x,x,MrgX1 ag confirm=558%*;HEK293 Ca flux=i;HEK293 Ca counter=i;HEK293 Ca cntr2=108*
COc1ccccc1N1C(=O)NC(=O)/C(=C/c2ccc([N+](=O)[O-])s2)C1=O,i,i,i,i,i,x,i,i,
O=[N+]([O-])/C=C1\NCCN1Cc1ccc(Cl)nc1,i,i,i,i,i,x,x,x,
COc1ccc(Cn2c(O)c(/C=N/NC(=O)c3ccccc3O)c(=O)[nH]c2=O)cc1,i,i,i,i,i,x,i,i,
CN1C(=O)C(=Cc2ccccc2OCc2ccccc2Cl)C(=O)N(C)C1=O,i,i,i,i,i,x,x,x,
CNCCc1ccc(O)c(O)c1,i,i,i,43*,i,x,x,x,MrgX1 ag confirm=116%*;HEK293 Ca flux=i;HEK293 Ca counter=i;HEK293 Ca cntr2=i
CC1=CC2/C=C(\C)CCC(O)C(O)/C=C/C(=O)C23C(=O)NC(CC(C)C)C3C1C (stereo not given),i,i,i,i,i,x,x,x,
O=C(CCCN1CCC2(CC1)C(=O)NCN2c1ccccc1)c1ccc(F)cc1,i,i,i,76*,i,x,x,x,MrgX1 ag confirm=542%*;HEK293 Ca flux=i;HEK293 Ca counter=i;HEK293 Ca cntr2=99*
Nc1c(C(=O)NCc2ccco2)c2nc3ccccc3nc2n1CCN1CCOCC1,i,5.3*,i,i,i,14%*,42%*,16%*,
CCCCc1nc(N2CCNCC2)c(C#N)c2c1CSC(C)(C)C2,i,i,i,i,i,x,x,x,
CCN(CC)c1ccc(/C=C/[N+](=O)[O-])cc1,i,10*,i,i,i,29%*,i,580%*,
Cc1nc2ccccc2c(=O)n1/N=C/c1cc(Br)cc(Br)c1O,i,i,-8.6*,i,i,x,x,x,
COc1ccc(C2=NS(=O)(=O)N(C)C(C(=O)N3CCC4(CC3)OCCO4)=C2)cc1OC,i,i,i,i,i,x,x,x,
C[C@H]1OC[C@@H](C[N+](C)(C)C)O1,i,i,i,112*,i,x,x,x,MrgX1 ag confirm=550%*;HEK293 Ca flux=i;HEK293 Ca counter=i;HEK293 Ca cntr2=107*
O=C(N/N=C/c1c(O)n(Cc2ccccc2)c(=O)[nH]c1=O)c1ccccc1O,i,6.9*,i,i,i,12%*,i,i,
CCC(C)N1C(=O)NC(=O)C2(Cc3c(ccc4ccccc34)N(C)C2)C1=O (stereo not given),i,i,i,34*,i,x,x,x,MrgX1 ag confirm=i;HEK293 Ca flux=i;HEK293 Ca counter=i;HEK293 Ca cntr2=i
COc1ccc(CN2C(=O)NC(=O)/C(=C/c3ccc([N+](=O)[O-])s3)C2=O)cc1,i,8.9*,i,i,i,29%*,i,i,
CCOc1ccc(N2C(=O)NC(=O)/C(=C\c3cc(OC)c(OC)cc3[N+](=O)[O-])C2=O)cc1,i,i,i,i,i,x,x,x,
Cc1ccccc1-n1c(O)c(/C=N/N2CCOCC2)c(=O)[nH]c1=S,i,i,i,i,i,x,x,x,
C=C1C(=O)O[C@@H]2C[C@@H](C)[C@@H]3C=CC(=O)[C@@]3(C)[C@@H](O)[C@H]12,i,5.2*,i,i,i,35%*,i,i,
SMILES,RGS4 pot,RGS4 block,MrgX1 antagonist,MrgX1 ag,MrgX1 PAM,RGS4 inh valid,M3R Ca ctr,RGS4 inh ctr2,others
C#CCOC(=O)C1=CCCN(C)C1,x,x,i,90*,i,x,x,x,MrgX1 ag confirm=281%*;HEK293 Ca flux=i;HEK293 Ca counter=i;HEK293 Ca cntr2=54*
CC1CN=C(NCCc2ccccc2)S1 (stereo not given),i,i,i,i,i,x,x,x,
COc1ccc(N2C(=O)NC(=O)/C(=C\c3cn(CC(=O)N4CCOCC4)c4ccccc34)C2=O)c(OC)c1,i,8.7*,i,i,i,16%*,i,8.5%*,
COc1cc(C(c2c(C)[nH]n(-c3ccccc3)c2=O)c2c(C)[nH]n(-c3ccccc3)c2=O)cc(OC)c1OC,i,6*,i,i,i,14%*,i,i,
O=C1NC(=S)NC(=O)C1=Cc1ccc2c(c1)CCN2CCCCl,i,10*,i,i,i,42%*,i,i,
CCOc1ccccc1N=C1SCCCN1C,i,i,i,i,i,x,x,x,
CC1OC(C[N+](C)(C)C)CC1O (stereo not given),x,x,i,80*,i,x,x,x,MrgX1 ag confirm=502%*;HEK293 Ca flux=i;HEK293 Ca counter=i;HEK293 Ca cntr2=104*
O=C1NC2NC(=O)N([N+](=O)[O-])C2N1 (stereo not given),i,i,i,i,i,x,x,x,
COc1cccc(N2C(=O)NC(=O)/C(=C/c3ccc4c(c3)Cc3ccccc3-4)C2=O)c1,i,i,i,i,i,x,x,x,
